Columns and labels:
[1] = Drug excretion in F344 rat feces at 1 mg/kg, iv administered as single dose after 0 to 48 hrs by scintillation counting method; assay type: ADME, organism-based; design: dose 1 mg/kg, route intravenous; settings: in vivo
Outline: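 Fasted F344 rats (152–156 g iv via tail vein; 154–159 g oral; n = 4) received [14C]-labelled drug at 1 mg/kg (41.9 µCi/kg). Animals were kept in metabolic cages; urine and feces were collected to 168 h, and expired CO2 was trapped in 2-aminoethanol/2-methoxyethanol (1:1) to 48 h. Samples were counted by liquid scintillation (feces homogenized). Results are % of dose, mean ± S.D.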

[2] = system: Rattus norvegicus; test: Total drug excretion in F344 rat at 1 mg/kg, po administered as single dose after 0 to 168 hrs by scintillation counting method; assay type: ADME, organism-based; design: dose 1 mg/kg, route oral; settings: in vivo
Outline: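 Fasted F344 rats (n = 4) received [14C]-labelled drug at 1 mg/kg (41.9 µCi/kg), iv via tail vein or oral. They were housed in metabolic cages. Urine and feces were collected to 168 h, and expired CO2 was trapped in 2-aminoethanol/2-methoxyethanol to 48 h. Radioactivity was counted by liquid scintillation, feces after homogenization. Results are % of dose.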

[3] = AUC (0 to infinity) in F344 rat at 10 mg/kg, iv administered as single dose by LC-MS/MS method; assay type: ADME, organism-based; design: time infinity, dose 10 mg/kg, route intravenous; settings: plasma
Outline: (§1)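 Fasted male F344 rats (146–185 g) or male cynomolgus monkeys (3.48–4.29 kg), n = 4 per dose, given single iv or oral dose of 0.3, 1.0, 3.0 or 10.0 mg/kg; monkeys dosed with 2-week washouts. Blood sampled to 48 h; plasma stored frozen. LC-MS/MS with deuterated internal standard. Noncompartmental analysis: AUClast by trapezoidal rule; AUC0–inf = AUClast + Ctz/terminal rate constant; mean ± S.D.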

[4] = AUClast in cynomolgus monkey at 3 mg/kg, iv administered as single dose by LC-MS/MS method; assay type: ADME, organism-based, Macaca fascicularis; design: time 0 - last, dose 3 mg/kg, route intravenous; settings: plasma; outline: as §1

Row | Drug excretion [1] | Drug excretion [2] | AUC(0-inf) [3] | AUC(0-t) [4] | Structure (SMILES)
1 | 15.66% | 97.94% | – | – | C[C@H]1O[C@@H](O[C@H]2[C@H](O)[C@@H](O)[C@@H](O[14C@H]3[14C@H](O)[14CH2]N[14C@@H]3[14CH2]O)O[C@@H]2CO)[C@H](O)[C@@H](O)[C@@H]1O
2 | – | – | 53200 ng·h/mL | 18100 ng·h/mL | C[C@H]1O[C@@H](O[C@H]2[C@H](O)[C@@H](O)[C@@H](O[C@H]3[C@H](O)CN[C@@H]3CO)O[C@@H]2CO)[C@H](O)[C@@H](O)[C@@H]1O

Reference: ChEMBL document CHEMBL3526127, “Absorption, elimination, and metabolism of CS-1036, a novel α-amylase inhibitor in rats and monkeys, and the relationship between gastrointestinal distribution and suppression of glucose absorption” (Drug Metab Dispos, 2013)
